From ChEMBL document CHEMBL3124882, “Semi-synthesis of acylated triterpenes from olive-oil industry wastes for the development of anticancer and anti-HIV agents” (Eur J Med Chem, 2014)
The source made the active and inactive calls. No cut-off for these calls is given here.

Key:
B16-F10 [1] = assay: Induction of apoptosis in mouse B16F10 cells assessed as total apoptotic cells at 2 X IC50 after 72 hrs by annexin V-FITC/propidium iodide staining-based FACS analysis (reference value: 13.7 +/- 2.7%); format: functional
B16-F10 [2] = assay: Induction of apoptosis in mouse B16F10 cells assessed as necrotic cells at IC50 after 72 hrs by annexin V-FITC/propidium iodide staining-based FACS analysis (reference value: 4.0 +/- 0.6%); format: functional
B16-F10 [3] = assay: Induction of apoptosis in mouse B16F10 cells assessed as late apoptotic cells at 2 X IC50 after 72 hrs by annexin V-FITC/propidium iodide staining-based FACS analysis (reference value: 9.8 +/- 2.2%); format: functional
B16-F10 [4] = assay: Induction of apoptosis in mouse B16F10 cells assessed as early apoptotic cells at IC50 after 72 hrs by annexin V-FITC/propidium iodide staining-based FACS analysis (reference value: 3.9 +/- 0.4%); format: functional
B16-F10 [5] = assay: Cytotoxicity against mouse B16F10 cells after 72 hrs by MTT assay; format: functional, cell-based; conditions: B16-F10, 72 h
How it was run: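 B16F10 cells (DMEM, 2 mM glutamine, 10% heat-inactivated FCS, penicillin/streptomycin; subconfluent) seeded at 11·10^3 per well and exposed to 0–80 µg/mL for 72 h. Compounds were diluted from a 10 mg/mL stock in 50% DMSO/PBS. MTT 0.5 mg/mL for 2 h, formazan dissolved in DMSO, absorbance at 550 nm. Viability is relative to untreated controls; IC50 from four assays of six replicates, mean ± S.E.M.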

B16-F10 [6] = assay: Induction of apoptosis in mouse B16F10 cells assessed as normal cells at IC50 after 72 hrs by annexin V-FITC/propidium iodide staining-based FACS analysis (reference value: 77.9 +/- 1.5%); format: functional
B16-F10 [7] = assay: Induction of apoptosis in mouse B16F10 cells assessed as late apoptotic cells at IC50 after 72 hrs by annexin V-FITC/propidium iodide staining-based FACS analysis (reference value: 9.8 +/- 2.2%); format: functional
B16-F10 [8] = assay: Induction of apoptosis in mouse B16F10 cells assessed as normal cells at 2 X IC50 after 72 hrs by annexin V-FITC/propidium iodide staining-based FACS analysis (reference value: 77.9 +/- 1.5%); format: functional
B16-F10 [9] = assay: Induction of apoptosis in mouse B16F10 cells assessed as total apoptotic cells at IC50 after 72 hrs by annexin V-FITC/propidium iodide staining-based FACS analysis (reference value: 13.7 +/- 2.7%); format: functional
B16-F10 [10] = assay: Induction of apoptosis in mouse B16F10 cells assessed as early apoptotic cells at 2 X IC50 after 72 hrs by annexin V-FITC/propidium iodide staining-based FACS analysis (reference value: 3.9 +/- 0.4%); format: functional
B16-F10 [11] = assay: Induction of apoptosis in mouse B16F10 cells assessed as necrotic cells at 2 X IC50 after 72 hrs by annexin V-FITC/propidium iodide staining-based FACS analysis (reference value: 4.0 +/- 0.6%); format: functional
Protease = Protease (Human immunodeficiency virus 1, UniProt Q9YQ12); assay: Inhibition of HIV1 recombinant protease expressed in Escherichia coli using Abz-Ala-Arg-Val-Nle-Tyr(NO2)-Glu-Ala-Nle-NH2 as substrate by FRET assay
B16-F10 [12] = assay: Induction of ROS generation in mouse B16F10 cells at IC50 to 2 X IC50 after 72 hrs by rhodamine123/propidium iodide staining-based FACS analysis; format: functional, cell-based
How it was run: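 B16F10 cells, 11·10^4 per well, treated 72 h at IC50 or 2×IC50, then given fresh medium with dihydrorhodamine 123 at a final 5 µg/mL for 30 min. Cells washed, resuspended in PBS and read by flow cytometry for Rh123 and PI fluorescence (excitation 500 nm, emission 536 nm). Rh123+ cells scored ROS-positive regardless of PI. Three experiments in duplicate, mean ± S.E.M.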

Protease, sequence (Q9YQ12 whole entry): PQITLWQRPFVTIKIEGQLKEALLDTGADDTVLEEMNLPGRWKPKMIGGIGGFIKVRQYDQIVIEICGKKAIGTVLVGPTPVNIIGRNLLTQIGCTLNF

SMILES | Activity (B16-F10 [1]) | Activity (B16-F10 [2]) | Activity (B16-F10 [3]) | Activity (B16-F10 [4]) | IC50 (B16-F10 [5]) | Activity (B16-F10 [6]) | Activity (B16-F10 [7]) | Activity (B16-F10 [8]) | Activity (B16-F10 [9]) | Activity (B16-F10 [10]) | Activity (B16-F10 [11]) | IC50 (Protease) | Activity (B16-F10 [12])
CC1(C)CC[C@]2(C(=O)OCc3ccccc3)CC[C@]3(C)C(=CC[C@@H]4[C@@]5(C)CC[C@H](O)C(C)(C)[C@@H]5CC[C@]43C)[C@@H]2C1 | 41.6% | 4.3% | 18.6% | 15.6% | 52.2 µM | 67.9% | 12.2% | 54.3% | 27.8% | 23% | 4.1% | – | –
CC1(C)CC[C@]2(C(=O)O)CC[C@]3(C)C(=CC[C@@H]4[C@@]5(C)C[C@@H](O)[C@H](O)C(C)(C)[C@@H]5CC[C@]43C)[C@@H]2C1 [MASLINIC ACID] | 89.8% | 11.7% | 21% | 20.8% | 36.2 µM | 10.9% | 54.2% | 8.3% | 74.9% | 68.8% | 2% | 62.7 µM | –
CC1(C)CC[C@]2(C(=O)O)CC[C@]3(C)C(=CC[C@@H]4[C@@]5(C)CC[C@H](OC(=O)c6ccccc6C(=O)O)C(C)(C)[C@@H]5CC[C@]43C)[C@@H]2C1 | – | – | – | – | – | – | – | – | – | – | – | 0.31 µM | –
CCCCCCCCCCCC(=O)O[C@@H]1C[C@]2(C)[C@H]3CC=C4[C@@H]5CC(C)(C)CC[C@]5(C(=O)OCc5ccccc5)CC[C@@]4(C)[C@]3(C)CC[C@H]2C(C)(C)[C@H]1OC(=O)CCCCCCCCCCC | – | – | – | – | – | – | – | – | – | – | – | 73 µM | –
CC(C)(CC(=O)O)CC(=O)O[C@H]1CC[C@]2(C)[C@H]3CC=C4[C@@H]5CC(C)(C)CC[C@]5(C(=O)OCc5ccccc5)CC[C@@]4(C)[C@]3(C)CC[C@H]2C1(C)C | 88.8% | 5.3% | 36.1% | 44% | 14.2 µM | 8.3% | 42.6% | 4.9% | 86.5% | 52.8% | 6.4% | – | Active
CC(C)(CC(=O)O)CC(=O)O[C@H]1CC[C@]2(C)[C@H]3CC=C4[C@@H]5CC(C)(C)CC[C@]5(C(=O)O)CC[C@@]4(C)[C@]3(C)CC[C@H]2C1(C)C | – | – | – | – | – | – | – | – | – | – | – | 0.7 µM | –
CC1(C)CC[C@]2(C(=O)O)CC[C@]3(C)C(=CC[C@@H]4[C@@]5(C)C[C@@H](OC(=O)CCCC(=O)O)[C@H](OC(=O)CCCC(=O)O)C(C)(C)[C@@H]5CC[C@]43C)[C@@H]2C1 | – | – | – | – | – | – | – | – | – | – | – | 1.4 µM | –
CCCCCC(=O)O[C@@H]1C[C@]2(C)[C@H]3CC=C4[C@@H]5CC(C)(C)CC[C@]5(C(=O)OCc5ccccc5)CC[C@@]4(C)[C@]3(C)CC[C@H]2C(C)(C)[C@H]1OC(=O)CCCCC | – | – | – | – | – | – | – | – | – | – | – | 150 µM | –
CC(C)(CC(=O)O)CC(=O)O[C@@H]1C[C@]2(C)[C@H]3CC=C4[C@@H]5CC(C)(C)CC[C@]5(C(=O)OCc5ccccc5)CC[C@@]4(C)[C@]3(C)CC[C@H]2C(C)(C)[C@H]1O | 92.2% | 1.8% | 65.3% | 16.5% | 28.3 µM | 35.4% | 46.3% | 2.2% | 62.8% | 26.9% | 5.6% | – | Active
CCCC(=O)O[C@@H]1C[C@]2(C)[C@H]3CC=C4[C@@H]5CC(C)(C)CC[C@]5(C(=O)OCc5ccccc5)CC[C@@]4(C)[C@]3(C)CC[C@H]2C(C)(C)[C@H]1O | – | – | – | – | – | – | – | – | – | – | – | 226 µM | –
CC1(C)CC[C@]2(C(=O)O)CC[C@]3(C)C(=CC[C@@H]4[C@@]5(C)C[C@@H](OC(=O)CCC(=O)O)[C@H](OC(=O)CCC(=O)O)C(C)(C)[C@@H]5CC[C@]43C)[C@@H]2C1 | – | – | – | – | – | – | – | – | – | – | – | 1.9 µM | –
CC1(C)CC[C@]2(C(=O)O)CC[C@]3(C)C(=CC[C@@H]4[C@@]5(C)C[C@@H](OC(=O)CCC(=O)O)[C@H](O)C(C)(C)[C@@H]5CC[C@]43C)[C@@H]2C1 | – | – | – | – | – | – | – | – | – | – | – | 3.5 µM | –
